# ANO1 block – blocks the mouse calcium-activated chloride channel TMEM16A. normalized B-score (activity score, 25-100; higher = stronger inhibition) at 10 µM. 1.2% of 310,000 active. HEK293 TMEM16A/YFP iodide influx fluorescence, ionomycin. Q8BHY3;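 active means ratio plate-corrected score three or more library SD toward inhibition, starting fluorescence score within five deviations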;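 further: score derived from kinetic fluorescence span divided by baseline fluorescence per well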
# ANO1 activ – activators or potentiators of mouse TMEM16A chloride channel; Q8BHY3; HEK293 TMEM16A/YFP-H148Q/I152L, iodide quench fluorescence; stronger effect = lower value; B-score at 10 µM; 0.3% of 340,000 active; AID 623877;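 active means fluorescence-ratio B-score plate-corrected deviation score at least 3 library SD below zero, with starting fluorescence score within 5 deviations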;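 further: channel opened by trigger with iodide after compound preincubation; score built on the fluorescence ratio of max minus min over baseline; more negative score means more quench and so TMEM16A activation or potentiation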
# Apaf1 inhib – human Apaf-1 inhibition. reconstituted apoptosome caspase-3 activity, DEVD-Rh110 fluorescence. inhibition, % at 20 µM. O14727. 0.71% of 330,000 active. AID 489030; active means inhibition of at least 40% at 20 µM;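 further: plate controls were DMSO wells for no effect and DEVD-CHO caspase inhibitor wells for full effect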
#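 System: reconstituted apoptosome with Apaf-1, cytochrome c, caspase-9, procaspase-3, dATP; Signal: Rh110 fluorescence intensity; Schedule: 30 min compound preincubation, 50 min activation, room temperature; Reagent: cytochrome c trigger plus (Z-DEVD)2-Rh110 caspase-3 substrate.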
# DNA FID counter – counter-screen for HCV NS3 helicase inhibitors: DNA intercalator displacement. DNA fluorescent intercalator displacement, fluorescence. inhibition, % at 7.9 µM. 0.17% of 290,000 active. AID 1845; in the data active means inhibition above about 37%;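 further: 0% = vehicle and 100% = reference compound; higher means more ethidium bromide displaced from hairpin DNA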
# UBC13 inh – blocks human UBC13 polyubiquitin chain formation; P61088; TR-FRET; inhibition, % at 20 µM; 0.47% of 330,000 active; AID 485273; in the data active means inhibition above about 45%, passing the limit was not always enough
# Target sequence (P61088 whole entry, looked up): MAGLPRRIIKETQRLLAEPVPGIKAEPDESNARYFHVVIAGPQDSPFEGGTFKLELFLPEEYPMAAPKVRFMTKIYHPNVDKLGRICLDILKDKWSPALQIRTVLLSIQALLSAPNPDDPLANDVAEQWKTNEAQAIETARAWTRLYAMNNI
# TMEM16A reconf – TMEM16A (mouse) chloride channel inhibition, re-confirmation; shares compounds with ANO1 block; HEK293 TMEM16A/YFP-H148Q, iodide quench fluorescence; ionomycin added to raise cell calcium; inhibition, % at 10 µM; 39% of 2,300 active;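 active means mean duplicate percent inhibition, scaled so buffer wells are 0 and the reference blocker 100, over three buffer SD above buffer mean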
# TMEM16A Ca cntr – counter-screen for TMEM16A inhibitors: effect on calcium mobilization; calcium response (% of ionomycin), % at 10 µM; AID 652231; shares compounds with ANO1 block; 2% of 2,300 active; TMEM16A/YFP HEK293, Fluo4 calcium mobilization;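 active means duplicate-averaged calcium signal over 20% of the ionomycin maximum, relative to buffer baseline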;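 further: each well's signal is peak minus trough fluorescence divided by its pre-addition baseline; 0% = buffer wells and 100% = ionomycin wells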
# YFP-HEK293 quench – parental YFP-HEK293 iodide quench counter-screen activity; shares compounds with ANO1 block; AID 652233; YFP ratio F(max-min)/F0 at 10 µM; ionomycin; 2,300 tested, under 10 active;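 active means yellow fluorescent protein signal ratio exceeding the buffer control mean by over 5 SD of those controls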;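 further: ratio is mean of duplicate wells from kinetic YFP trace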
# ClC-1 inh – rat ClC-1 inhibition, TMEM16A specificity screen; shares compounds with ANO1 block; CHO ClC-1-YFP, iodide influx fluorescence quench; iodide control reads 0, buffer control 100; 2,300 tested, under 10 active; ratio percent, % at 10 µM;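 active means duplicate-mean ratio percent above the mean of iodide-only control wells, which defines zero, plus 5 of their SD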;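 further: higher percent means stronger block of ClC-1 iodide influx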
# An asterisk follows results filed as active; i = inactive; . = no result shown. Rows were chosen to be rich in hits. Some 2.4% of all compounds tested hit in one or more screens of this group.
SMILES,ANO1 block,ANO1 activ,Apaf1 inhib,DNA FID counter,UBC13 inh,TMEM16A reconf,TMEM16A Ca cntr,YFP-HEK293 quench,ClC-1 inh
CC[C@@H]1CC=C[C@H]2[C@H]1C(=O)N(Cc1ccccc1)[C@H]2c1ccoc1,100*,i,13,.,-6,44%*,i,-1.2,-8
CC(C)c1ccc(OCC(=O)Nc2ccncc2)cc1,25*,i,-7,-5,3,i,i,-0.97,-12
CC(=O)c1ccc(-c2ccc(C(=O)NC3CCCCCC3)o2)cc1,i,i,13,-24,12,.,.,.,.
O=C(COc1c(CO)cc(Br)cc1CO)NC1CCCc2ccccc21 (stereo not drawn),i,i,-10,-21,11,.,.,.,.
CCOC(=O)c1cnc2ccc(OC)cc2c1Nc1ccc2c(c1)OCCO2,100*,i,17,-2,3,i,i,-1.1,-14
CCOc1ccccc1C(=O)OCC(=O)Nc1ccc(N2CCCCC2)cc1,i,i,27,-21,-5,.,.,.,.
Cc1cc(=O)c(C(=O)Nc2cccc(N3CCCC3=O)c2)nn1-c1ccccc1Cl,.,i,10,.,-9,.,.,.,.
CC(C)N(Cc1ccccc1)C(=O)CN1C(=O)NC(Cc2ccccc2)(c2ccccc2)C1=O (stereo not drawn),i,i,27,-51,-7,.,.,.,.
Cc1c(C(=O)OCCOc2ccccc2)[nH]c2c1C(=O)CCC2,100*,i,1,-8,12,25%*,i,-0.8,-13
COc1cc(C)c(C(=O)Oc2cc(C)c(C(=O)O)c(O)c2)c(O)c1,100*,i,5,.,-14,18%*,i,-0.94,-8
O=C(COc1ccc2ccccc2c1)Nc1ccncc1,25*,i,9,0,-12,i,i,-0.95,-22
O=C(O)[C@H](Cc1ccccc1)N1C(=O)c2ccncc2C1=O,100*,i,5,4,-2,i,i,-0.94,-16
COc1cc(C(=O)NNC(=O)Nc2ccc([N+](=O)[O-])cc2)cc(OC)c1OC,i,i,4,3,-2,.,.,.,.
O=C(C1=C(O)/C(=C/c2ccc(O)cc2)CCC1)C(F)(F)F,25*,i,11,0,-19,i,i,-0.93,-21
CCCCNC(=O)c1cn(CC)c2cc(N3CCN(C)CC3)c(F)cc2c1=O,i,i,-10,11,11,.,.,.,.
CSc1nsc(SCC(=O)NCc2ccc(C)cc2)n1,i,i,-11,-10,0,.,.,.,.
N=c1n(Cc2ccc(Cl)cc2)c2ccccc2n1CC(O)COc1ccccc1 (stereo not drawn),25*,i,34,43*,32,28%*,i,-1,-8
CCCc1nn(C)c(C(N)=O)c1[N+](=O)[O-],i,i,2,-2,1,.,.,.,.
Cc1cccc2nc(-c3cccnc3)c(Nc3ccccc3)n12,100*,i,-16,-14,6,35%*,i,-0.98,-26
CC1CCCC(NC(=O)C2CCN(S(=O)(=O)N3CCOCC3)CC2)C1C (stereo not drawn),25*,i,-13,-14,2,i,i,-0.88,-4
O=C(Oc1ccc2ccccc2c1Cl)N1CCCCCC1,25*,i,27,-12,-8,i,i,-0.76,-14
CCOC(=O)CCc1c(C)c2ccc(OC(C)C(=O)OCC)c(C)c2oc1=O (stereo not drawn),100*,i,0,-31,12,34%*,i,-0.98,-29
Cc1ccc(OCCOCCn2ccnc2)c(Br)c1,i,i,-7,14,6,.,.,.,.
